≈ marks a conversion by molar mass, not a printed value.
Experiments:
Candida albicans [1] = test: Antimicrobial activity against fluconazole-resistant Candida albicans J38 after 24 hrs by serial dilution method; assay type: functional; conditions: J38, 24 h
How it was run: (§1)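 Broth serial-dilution MIC in 96-well plates following NCCLS guidance. Compounds were dissolved in DMSO and serially diluted in growth medium. Clinical isolates came from a hospital collection. […] C. parapsilosis ATCC 22019 served as the quality-control strain in each assay.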

[2] = Aqueous solubility of the compound in hydrochloric acid solution at pH 1.2; assay type: physicochemical
How it was run: (§2)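 Excess solid was stirred for 3 h in pH 1.2 hydrochloric acid or pH 7.4 phosphate buffer, then filtered through 0.45 μm. Absorbance at the UV maximum was compared with a methanol standard, C′ = A′C/A, with values reported in mg/mL. Determined at 30 °C; mean ± SD, n = 3.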

Candida albicans [3] = test: Antimicrobial activity against Candida albicans Y0109 after 24 hrs by serial dilution method; assay type: functional; conditions: Y0109, 24 h
How it was run: (§3)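 Broth serial dilution MIC in 96-well plates following NCCLS/CLSI methods. Compounds were dissolved in DMSO and serially diluted in growth medium, with incubation at 35 °C. […] C. parapsilosis 22019 served as the quality-control strain in each assay.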

Candida parapsilosis = test: Antimicrobial activity against Candida parapsilosis 22019 after 24 hrs by serial dilution method; assay type: functional; conditions: Lodderomyces parapsilosis, 22019, 24 h; how it was run: as §3
Candida albicans [4] = test: Antimicrobial activity against Candida albicans SC5314 after 24 hrs by serial dilution method; assay type: functional; conditions: SC5314, 24 h; how it was run: as §3
Candida albicans [5] = test: Antimicrobial activity against fluconazole-resistant Candida albicans 100 after 24 hrs by serial dilution method; assay type: functional; conditions: Candida albicans, 100, 24 h; how it was run: as §1
Aspergillus fumigatus = test: Antimicrobial activity against Aspergillus fumigatus 7544 after 48 hrs by serial dilution method; assay type: functional; conditions: Aspergillus fumigatus, 7544, 48 h; how it was run: as §3
Candida albicans [6] = test: Antimicrobial activity against fluconazole-resistant Candida albicans J28 after 24 hrs by serial dilution method; assay type: functional; conditions: J28, 24 h; how it was run: as §1
Candida albicans [7] = test: Antimicrobial activity against fluconazole-resistant Candida albicans 103 after 24 hrs by serial dilution method; assay type: functional; conditions: Candida albicans, 103, 24 h; how it was run: as §1
Candida albicans [8] = test: Antimicrobial activity against fluconazole-resistant Candida albicans J18 after 24 hrs by serial dilution method; assay type: functional; conditions: J18, 24 h; how it was run: as §1
Nakaseomyces glabratus = test: Antimicrobial activity against Candida glabrata 537 after 24 hrs by serial dilution method; assay type: functional; conditions: Nakaseomyces glabratus, 537, 24 h; how it was run: as §3
[9] = Aqueous solubility of the compound in phosphate buffer at pH 7.4; assay type: physicochemical; how it was run: as §2
Cryptococcus neoformans = test: Antimicrobial activity against Cryptococcus neoformans 32609 after 72 hrs by serial dilution method; assay type: functional; conditions: Cryptococcus neoformans, 32609, 72 h; how it was run: as §3
[10] = biological target: Voltage-gated inwardly rectifying potassium channel KCNH2 (Homo sapiens, UniProt Q12809); test: Inhibition of human ERG expressed in CHO cells by whole-cell patch clamp assay; assay type: cell-based
Candida albicans [11] = test: Antimicrobial activity against Candida albicans SC5314 infected in ICR mouse assessed as mean survival days at 0.5 mg/kg, po qd for 5 days starting 2 hrs post infection (reference value: 9.0 +/- 0.67 days); assay type: functional
How it was run: (§4)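 Reference arm of the systemic C. albicans SC5314 model: female ICR mice (18−22 g, n = 10) were infected iv with 0.2 mL of 5 × 10⁶ CFU/mL. Fluconazole was given orally in distilled water, qd for 5 days from 2 h post-infection. Mean survival days were scored over 30 days.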

Candida albicans [12] = test: Antimicrobial activity against fluconazole-resistant Candida albicans 103 infected in ICR mouse assessed as mean survival days at 0.5 mg/kg, po qd for 5 days starting 2 hrs post infection (reference value: 1.5 +/- 0.53 days); assay type: functional
Candida albicans [13] = test: Antimicrobial activity against Candida albicans SC5314 infected in ICR mouse assessed as mean survival days at 0.5 mg/kg, po qd for 5 days starting 2 hrs post infection (reference value: 5.2 +/- 2.35 days starting 2 hrs post infection); assay type: functional; how it was run: as §4

Chain of Voltage-gated inwardly rectifying potassium channel KCNH2 (Q12809 whole entry): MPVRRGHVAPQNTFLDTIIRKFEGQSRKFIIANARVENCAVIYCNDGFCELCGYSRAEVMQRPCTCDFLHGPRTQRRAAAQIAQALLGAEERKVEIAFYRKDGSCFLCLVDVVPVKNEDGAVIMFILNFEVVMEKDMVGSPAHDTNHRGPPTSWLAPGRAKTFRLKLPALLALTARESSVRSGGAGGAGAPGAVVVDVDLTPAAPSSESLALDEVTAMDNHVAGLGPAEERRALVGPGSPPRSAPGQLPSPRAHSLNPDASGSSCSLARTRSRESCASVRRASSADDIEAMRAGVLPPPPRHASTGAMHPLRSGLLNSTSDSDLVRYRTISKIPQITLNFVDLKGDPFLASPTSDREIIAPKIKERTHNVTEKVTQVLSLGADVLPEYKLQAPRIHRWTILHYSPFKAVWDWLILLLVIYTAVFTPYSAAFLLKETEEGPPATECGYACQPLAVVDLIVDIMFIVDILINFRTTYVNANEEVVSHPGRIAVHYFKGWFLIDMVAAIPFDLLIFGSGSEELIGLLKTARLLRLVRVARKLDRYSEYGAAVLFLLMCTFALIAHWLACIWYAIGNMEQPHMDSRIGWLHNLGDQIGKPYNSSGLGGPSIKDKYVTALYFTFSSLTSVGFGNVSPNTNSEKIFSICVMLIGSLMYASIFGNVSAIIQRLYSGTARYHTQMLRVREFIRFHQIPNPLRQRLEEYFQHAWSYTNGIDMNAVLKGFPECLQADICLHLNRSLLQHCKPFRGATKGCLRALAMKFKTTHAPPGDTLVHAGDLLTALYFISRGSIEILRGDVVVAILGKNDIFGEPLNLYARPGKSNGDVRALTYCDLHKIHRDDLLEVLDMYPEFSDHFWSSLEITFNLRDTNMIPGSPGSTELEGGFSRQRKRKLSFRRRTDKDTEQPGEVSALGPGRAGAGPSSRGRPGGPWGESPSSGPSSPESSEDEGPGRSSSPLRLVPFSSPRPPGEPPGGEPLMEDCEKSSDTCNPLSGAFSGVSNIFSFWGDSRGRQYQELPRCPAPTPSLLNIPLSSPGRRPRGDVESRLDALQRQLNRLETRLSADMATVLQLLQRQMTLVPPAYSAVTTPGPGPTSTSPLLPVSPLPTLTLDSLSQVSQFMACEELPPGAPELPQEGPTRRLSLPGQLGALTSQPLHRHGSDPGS

Row | Compound | MIC (Candida albicans [1]) [µg/mL] | solubility [2] [µg/mL] | MIC (Candida albicans [3]) [µg/mL] | MIC (Candida parapsilosis) [µg/mL] | MIC (Candida albicans [4]) [µg/mL] | MIC (Candida albicans [5]) [µg/mL] | MIC (Aspergillus fumigatus) [µg/mL] | MIC (Candida albicans [6]) [µg/mL] | MIC (Candida albicans [7]) [µg/mL] | MIC (Candida albicans [8]) [µg/mL] | MIC (Nakaseomyces glabratus) [µg/mL] | solubility [9] [µg/mL] | MIC (Cryptococcus neoformans) [µg/mL] | IC50 [10] [µM] | Survival (Candida albicans [11]) [days] | Survival (Candida albicans [12]) [days] | Survival (Candida albicans [13]) [days]
1 | C[C@@H](N1CCc2nc(-c3cncnc3)sc2C1)[C@](O)(Cn1cncn1)c1ccc(F)cc1F | ≤ 0.0312 | 14700 (≈ 31300 µM) | 0.0156 (≈ 0.0332 µM) | 0.0625 (≈ 0.133 µM) | 0.0156 (≈ 0.0332 µM) | > 16 | 1 (≈ 2.13 µM) | 0.0625 (≈ 0.133 µM) | 8 (≈ 17 µM) | > 16 | 0.0625 (≈ 0.133 µM) | 3090 (≈ 6590 µM) | 0.0625 (≈ 0.133 µM) |  |  |  | 
2 | CCC(C)n1ncn(-c2ccc(N3CCN(c4ccc(OCC5COC(Cn6cncn6)(c6ccc(Cl)cc6Cl)O5)cc4)CC3)cc2)c1=O (racemic) [ITRACONAZOLE] |  |  |  |  |  |  |  |  |  |  |  |  |  | > 40 |  |  | 
3 | C[C@@H](n1cnc2cc(Cl)ccc2c1=O)[C@](O)(Cn1cncn1)c1ccc(F)cc1F [ALBACONAZOLE] | ≤ 0.0312 | 1 (≈ 2.32 µM) | ≤ 0.0312 | 0.0156 (≈ 0.0361 µM) | 0.0078 (≈ 0.0181 µM) | 8 (≈ 18.5 µM) | 0.5 (≈ 1.16 µM) | ≤ 0.0312 | 4 (≈ 9.26 µM) | > 16 | ≤ 0.0312 |  | ≤ 0.0312 |  |  |  | 
4 | OC(Cn1cncn1)(Cn1cncn1)c1ccc(F)cc1F [FLUCONAZOLE] | > 4 |  | 0.5 (≈ 1.63 µM) | 1 (≈ 3.27 µM) | 0.5 (≈ 1.63 µM) | 512 (≈ 1670 µM) | > 64 | > 4 | > 1020 | > 1020 | 0.25 (≈ 0.816 µM) |  | 0.5 (≈ 1.63 µM) |  | 13.1 | 2.3 | 11.7
5 | C[C@@H](c1ncncc1F)[C@](O)(Cn1cncn1)c1ccc(F)cc1F [VORICONAZOLE] | 0.0625 (≈ 0.179 µM) | 1260 (≈ 3620 µM) | 0.0625 (≈ 0.179 µM) | 0.125 (≈ 0.358 µM) | ≤ 0.0625 | > 16 | 2 (≈ 5.73 µM) | 0.0625 (≈ 0.179 µM) | > 16 | > 16 | ≤ 0.125 | 682 (≈ 1950 µM) | 0.0625 (≈ 0.179 µM) |  |  |  | 
